According to ChEMBL document CHEMBL1221265, “Synthesis and in vitro antibacterial activity of novel fluoroquinolone derivatives containing substituted piperidines” (Bioorg Med Chem Lett, 2010):
Converted amounts (≈) assume the structure as drawn.

Legend:
Staphylococcus aureus [1] = test: Antibacterial activity against Staphylococcus aureus ATCC 29213 after 18 to 24 hrs by agar dilution method; type: functional
Procedure, shortened: (§1)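 Agar dilution done to NCCLS recommendations. Plates incubated 18–24 h at 35 °C. MIC taken as the lowest concentration of compound that gave no visible bacterial growth.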

Staphylococcus aureus [2] = test: Antibacterial activity against methicillin-resistant Staphylococcus aureus 08-52 after 18 to 24 hrs by agar dilution method; type: functional
Procedure, shortened: (§2)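 Agar dilution MIC per NCCLS recommendations. MIC is the lowest concentration giving no visible bacterial growth after incubation at 35 °C for 18–24 h.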

[3] = system: Staphylococcus epidermidis; test: Antibacterial activity against Staphylococcus epidermidis ATCC 12228 after 18 to 24 hrs by agar dilution method; type: functional; procedure, shortened: as §1
[4] = system: Staphylococcus epidermidis; test: Antibacterial activity against methicillin-resistant Staphylococcus epidermidis 08-18 after 18 to 24 hrs by agar dilution method; type: functional; procedure, shortened: as §2
Streptococcus pneumoniae = test: Antibacterial activity against Streptococcus pneumoniae ATCC 49619 after 18 to 24 hrs by agar dilution method; type: functional; procedure, shortened: as §1
Streptococcus pyogenes = test: Antibacterial activity against Streptococcus pyogenes 06-1 after 18 to 24 hrs by agar dilution method; type: functional; procedure, shortened: as §1
Enterococcus faecalis = test: Antibacterial activity against Enterococcus faecalis ATCC 29212 after 18 to 24 hrs by agar dilution method; type: functional; procedure, shortened: as §1
Escherichia coli = test: Antibacterial activity against Escherichia coli 26 after 18 to 24 hrs by agar dilution method; type: functional; procedure, shortened: as §1
Klebsiella pneumoniae = test: Antibacterial activity against Klebsiella pneumoniae 7 after 18 to 24 hrs by agar dilution method; type: functional; procedure, shortened: as §1
Pseudomonas aeruginosa = test: Antibacterial activity against Pseudomonas aeruginosa 17 after 18 to 24 hrs by agar dilution method; type: functional; procedure, shortened: as §1
Shigella sonnei = test: Antibacterial activity against Shigella sonnei 51592 after 18 to 24 hrs by agar dilution method; type: functional; procedure, shortened: as §1
Enterobacter cloacae = test: Antibacterial activity against Enterobacter cloacae 45301 after 18 to 24 hrs by agar dilution method; type: functional; procedure, shortened: as §1
[5] = Cytotoxicity against african green monkey Vero cells after 48 hrs by CPE assay; type: cell-based; settings: chlorocebus sabaeus

Structure (SMILES)	MIC (Staphylococcus aureus [1]) [µg/mL]	MIC (Staphylococcus aureus [2]) [µg/mL]	MIC [3] [µg/mL]	MIC [4] [µg/mL]	MIC (Streptococcus pneumoniae) [µg/mL]	MIC (Streptococcus pyogenes) [µg/mL]	MIC (Enterococcus faecalis) [µg/mL]	MIC (Escherichia coli) [µg/mL]	MIC (Klebsiella pneumoniae) [µg/mL]	MIC (Pseudomonas aeruginosa) [µg/mL]	MIC (Shigella sonnei) [µg/mL]	MIC (Enterobacter cloacae) [µg/mL]	CC50 at 48 h [5] [µg/mL]
CO/N=C1/CCN(c2nc3c(cc2F)c(=O)c(C(=O)O)cn3C2CC2)CC1(C)CN (configuration not stated)	0.5 (≈ 1.2 µM)	8 (≈ 19.2 µM)	1 (≈ 2.4 µM)	0.25 (≈ 0.599 µM)	32 (≈ 76.7 µM)	8 (≈ 19.2 µM)	32 (≈ 76.7 µM)	0.5 (≈ 1.2 µM)	0.5 (≈ 1.2 µM)	8 (≈ 19.2 µM)	1 (≈ 2.4 µM)	4 (≈ 9.58 µM)	177 (≈ 423 µM)
CCO/N=C1/CCN(c2nc3c(cc2F)c(=O)c(C(=O)O)cn3C2CC2)CC1(C)CN (configuration not stated)	0.25 (≈ 0.579 µM)	8 (≈ 18.5 µM)	0.5 (≈ 1.16 µM)	0.25 (≈ 0.579 µM)	4 (≈ 9.27 µM)	16 (≈ 37.1 µM)	4 (≈ 9.27 µM)	1 (≈ 2.32 µM)	1 (≈ 2.32 µM)	16 (≈ 37.1 µM)	1 (≈ 2.32 µM)	8 (≈ 18.5 µM)	44.2 (≈ 102 µM)
CO/N=C1/CCN(c2nc3c(cc2F)c(=O)c(C(=O)O)cn3-c2ccc(F)cc2F)CC1(C)CN (configuration not stated)	1 (≈ 2.04 µM)	128 (≈ 262 µM)	2 (≈ 4.09 µM)	2 (≈ 4.09 µM)	64 (≈ 131 µM)	64 (≈ 131 µM)	> 128	8 (≈ 16.3 µM)	128 (≈ 262 µM)	32 (≈ 65.4 µM)	8 (≈ 16.3 µM)	32 (≈ 65.4 µM)	88.4 (≈ 181 µM)
CCO/N=C1/CCN(c2nc3c(cc2F)c(=O)c(C(=O)O)cn3-c2ccc(F)cc2F)CC1(C)CN (configuration not stated)	2 (≈ 3.97 µM)	128 (≈ 254 µM)	4 (≈ 7.94 µM)	2 (≈ 3.97 µM)	128 (≈ 254 µM)	64 (≈ 127 µM)	> 128	8 (≈ 15.9 µM)	64 (≈ 127 µM)	128 (≈ 254 µM)	16 (≈ 31.8 µM)	32 (≈ 63.6 µM)	78.8 (≈ 156 µM)
CO/N=C1/CCN(c2c(F)cc3c(=O)c(C(=O)O)cn(C4CC4)c3c2F)CC1(C)CN (configuration not stated)	0.25 (≈ 0.575 µM)	16 (≈ 36.8 µM)	0.25 (≈ 0.575 µM)	0.25 (≈ 0.575 µM)	32 (≈ 73.7 µM)	32 (≈ 73.7 µM)	64 (≈ 147 µM)	0.5 (≈ 1.15 µM)	64 (≈ 147 µM)	16 (≈ 36.8 µM)	1 (≈ 2.3 µM)	4 (≈ 9.21 µM)	88.4 (≈ 203 µM)
CCO/N=C1/CCN(c2c(F)cc3c(=O)c(C(=O)O)cn(C4CC4)c3c2F)CC1(C)CN (configuration not stated)	0.125 (≈ 0.279 µM)	8 (≈ 17.8 µM)	0.25 (≈ 0.557 µM)	0.25 (≈ 0.557 µM)	8 (≈ 17.8 µM)	16 (≈ 35.7 µM)	2 (≈ 4.46 µM)	2 (≈ 4.46 µM)	2 (≈ 4.46 µM)	16 (≈ 35.7 µM)	2 (≈ 4.46 µM)	16 (≈ 35.7 µM)	62.5 (≈ 139 µM)
CCn1cc(C(=O)O)c(=O)c2cc(F)c(N3CC/C(=N/OC)C(C)(CN)C3)c(F)c21 (configuration not stated)	1 (≈ 2.37 µM)	32 (≈ 75.8 µM)	2 (≈ 4.73 µM)	2 (≈ 4.73 µM)	128 (≈ 303 µM)	64 (≈ 152 µM)	128 (≈ 303 µM)	8 (≈ 18.9 µM)	64 (≈ 152 µM)	64 (≈ 152 µM)	8 (≈ 18.9 µM)	32 (≈ 75.8 µM)	315 (≈ 746 µM)
CCO/N=C1/CCN(c2c(F)cc3c(=O)c(C(=O)O)cn(CC)c3c2F)CC1(C)CN (configuration not stated)	2 (≈ 4.58 µM)	16 (≈ 36.7 µM)	4 (≈ 9.16 µM)	2 (≈ 4.58 µM)	64 (≈ 147 µM)	64 (≈ 147 µM)	128 (≈ 293 µM)	16 (≈ 36.7 µM)	16 (≈ 36.7 µM)	128 (≈ 293 µM)	32 (≈ 73.3 µM)	128 (≈ 293 µM)	78.8 (≈ 180 µM)
CO/N=C1/CCN(c2c(F)cc3c(=O)c(C(=O)O)cn(CCF)c3c2F)CC1(C)CN (configuration not stated)	2 (≈ 4.54 µM)	64 (≈ 145 µM)	4 (≈ 9.08 µM)	2 (≈ 4.54 µM)	128 (≈ 291 µM)	128 (≈ 291 µM)	> 128	8 (≈ 18.2 µM)		64 (≈ 145 µM)	16 (≈ 36.3 µM)	64 (≈ 145 µM)	315 (≈ 715 µM)
CCO/N=C1/CCN(c2c(F)cc3c(=O)c(C(=O)O)cn(CCF)c3c2F)CC1(C)CN (configuration not stated)	2 (≈ 4.4 µM)	64 (≈ 141 µM)	4 (≈ 8.8 µM)	4 (≈ 8.8 µM)	128 (≈ 282 µM)	128 (≈ 282 µM)	128 (≈ 282 µM)	16 (≈ 35.2 µM)	64 (≈ 141 µM)	128 (≈ 282 µM)	64 (≈ 141 µM)	64 (≈ 141 µM)	157 (≈ 347 µM)
CO/N=C1/CCN(c2c(F)cc3c(=O)c(C(=O)O)cn4c3c2OC[C@@H]4C)CC1(C)CN (some centres not stated)	1 (≈ 2.31 µM)	64 (≈ 148 µM)	2 (≈ 4.62 µM)	1 (≈ 2.31 µM)	128 (≈ 296 µM)	64 (≈ 148 µM)	128 (≈ 296 µM)	4 (≈ 9.25 µM)	128 (≈ 296 µM)	32 (≈ 74 µM)	8 (≈ 18.5 µM)	16 (≈ 37 µM)	177 (≈ 409 µM)
C[C@H]1COc2c(N3CCN(C)CC3)c(F)cc3c(=O)c(C(=O)O)cn1c23.C[C@H]1COc2c(N3CCN(C)CC3)c(F)cc3c(=O)c(C(=O)O)cn1c23.O [LEVOFLOXACIN]	0.125	16	0.25	0.125		16	0.5			0.25	1	0.125	> 1000
